Where “and” joins values, the source holds several entries; their conditions need not be identical. Equal entries are not always repeated.
Experiments:
A. baumannii NCTC 13420 = assay: Broth microdilution MIC/MBC, A. baumannii; type: cell-based, Acinetobacter baumannii; conditions: for MIC A. baumannii NCTC 13420: value before the parentheses, two values = two repeats; for MBC A. baumannii NCTC 13420: value in parentheses
Log P determination = conditions: n-octanol/water, Au by FAAS
Gram-negative strains = assay: Broth microdilution, Gram-negative strains taken together; type: cell-based
E. cloacae NCTC 13405 = assay: Broth microdilution MIC/MBC, E. cloacae; type: cell-based, Enterobacter cloacae; conditions: for MIC E. cloacae NCTC 13405: value before the parentheses, two values = two repeats; for MBC E. cloacae NCTC 13405: value in parentheses; for fold enhancement of activity over auranofin, E. cloacae: vs auranofin
In short: (§1)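 CLSI broth microdilution in cation-adjusted Mueller–Hinton broth. Log-phase cultures were diluted to 7.5 × 10^5 CFU/mL, then mixed 1:1 with 2-fold serial dilutions of gold complexes from DMSO or water stocks, in triplicate, and held 37 °C, 18 h, static. MIC: lowest concentration giving >90% inhibition by OD600 against medium-only and bacteria-only wells. […] E. coli ATCC 25922 quality control was checked each run with ciprofloxacin and […].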

E. faecium ATCC 700221 = assay: Broth microdilution MIC/MBC, E. faecium; type: cell-based, Enterococcus faecium; conditions: for MIC E. faecium ATCC 700221: value before the parentheses, two values = two repeats; for MBC E. faecium ATCC 700221: value in parentheses
In short: as §1

S. aureus JE2 (USA300) = assay: Broth microdilution MIC/MBC, S. aureus; type: cell-based, Staphylococcus aureus; conditions: for MBC S. aureus JE2 (USA300): value in parentheses; for MIC S. aureus JE2 (USA300): value before the parentheses, two values = two repeats
In short: as §1

P. aeruginosa NCTC 13437 = assay: Broth microdilution MIC/MBC, P. aeruginosa; type: cell-based, Pseudomonas aeruginosa; conditions: for MIC P. aeruginosa NCTC 13437: value before the parentheses, two values = two repeats; for MBC P. aeruginosa NCTC 13437: value in parentheses
In short: as §1

E. coli ATCC 25922 = assay: Broth microdilution MIC/MBC, E. coli; type: cell-based, Escherichia coli; conditions: for MIC E. coli ATCC 25922: value before the parentheses, two values = two repeats; for MBC E. coli ATCC 25922: value in parentheses
In short: as §1

[1] = system: K. pneumoniae ATCC 700603; assay: Broth microdilution MIC/MBC, K. pneumoniae; type: cell-based, Klebsiella pneumoniae; conditions: for MIC K. pneumoniae ATCC 700603: value before the parentheses, two values = two repeats; for MBC K. pneumoniae ATCC 700603: value in parentheses; for fold enhancement of activity over auranofin, K. pneumoniae: vs auranofin
In short: as §1

A549 cells = assay: Cytotoxicity assay; type: cell-based, human; conditions: read-out: IC50 against A549 cells; means ± SEM from two independent experiments

SMILES	MIC A. baumannii NCTC 13420 (A. baumannii NCTC 13420)	log P (Log P determination)	MIC E. cloacae NCTC 13405 (E. cloacae NCTC 13405)	MIC E. faecium ATCC 700221 (E. faecium ATCC 700221)	MBC E. faecium ATCC 700221 (E. faecium ATCC 700221) [µM]	MBC S. aureus JE2 (USA300) (S. aureus JE2 (USA300)) [µM]	MIC P. aeruginosa NCTC 13437 (P. aeruginosa NCTC 13437) [µM]	MIC E. coli ATCC 25922 (E. coli ATCC 25922) [µM]	MIC K. pneumoniae ATCC 700603 [1] [µM]	MBC A. baumannii NCTC 13420 (A. baumannii NCTC 13420) [µM]	MBC E. cloacae NCTC 13405 (E. cloacae NCTC 13405)	MIC S. aureus JE2 (USA300) (S. aureus JE2 (USA300))	MBC E. coli ATCC 25922 (E. coli ATCC 25922) [µM]	MBC K. pneumoniae ATCC 700603 [1] [µM]	further results
CC[P+](CC)(CC)[Au-][S]c1ccc([N+](=O)[O-])cc1 [Compound 19, (4-Nitrobenzenethiolato)(triethylphosphine) Gold(I)]	>546 µM	>3.28	>546 µM	0.06 µM and 0.1 µM	0.5	0.02	>546	>546	>546	–	–	–	–	–	activity toward Gram-negative strains (in words) (Gram-negative strains): completely inactive; MIC S. aureus (S. aureus JE2 (USA300)): in the nanomolar range; fold enhancement of activity over auranofin, S. aureus (S. aureus JE2 (USA300); vs auranofin): up to 10
CC[PH](CC)(CC)[Au][S]c1ccc(C(F)(F)F)cc1 [Compound 20, (4-(Trifluoromethyl)benzenethiolato)(triethylphosphine) Gold(I)]	520 µM	>3.18	>520 µM	0.02 µM	0.2	0.2	>520	>520	>520	> 520	–	–	–	–	activity toward Gram-negative strains (in words) (Gram-negative strains): completely inactive
FC(F)(F)c1ccc(P(c2ccc(C(F)(F)F)cc2)c2ccc(C(F)(F)F)cc2)cc1.[Cl][Au] [Compound 30, (Tris(4-trifluoromethylphenyl)phosphine)gold Chloride]	>366 µM	>3.94	>366 µM	>366 µM	–	11	>366	>366	>366	–	–	–	–	–	–
CC(=O)OCC1O[C@@H]([S][Au-][P+](C)(C)C)C(OC(C)=O)[C@@H](OC(C)=O)[C@@H]1OC(C)=O (stereo partly drawn) [Compound 31, (2,3,4,6-Tetra-O-acetyl-1-thio-β-D-glucopyranosato)-(trimethylphosphine) Gold(I)]	–	0.35	3.1 µM and 3 µM	0.2 µM and 0.4 µM	0.8	0.2	101	6	13	101	3.1 µM and 3 µM	0.1 µM	6	13	fold enhancement of activity over auranofin, E. cloacae (E. cloacae NCTC 13405): 60 and 61; IC50 (A549 cells): 20.6 ± 3.6 µM; MBC P. aeruginosa NCTC 13437 (P. aeruginosa NCTC 13437): 101 µM; fold enhancement of activity over auranofin, K. pneumoniae [1]: 30
CCCC[P+](CCCC)(CCCC)[Au-][S][C@@H]1OC(COC(C)=O)[C@@H](OC(C)=O)[C@H](OC(C)=O)C1OC(C)=O (stereo partly drawn) [Compound 32, (2,3,4,6-Tetra-O-acetyl-1-thio-β-D-glucopyranosato)(tri-n-butylphosphine) Gold(I)]	84 µM	>4.32	>336 µM	3 µM and 5 µM	3	3	>336	>336	>336	> 336	–	3 µM	–	–	activity toward Gram-negative strains (in words) (Gram-negative strains): completely diminished the activity
CC(=O)OCC1O[C@@H]([S][Au-][P+](c2ccccc2)(c2ccccc2)c2ccccc2)C(OC(C)=O)[C@@H](OC(C)=O)[C@@H]1OC(C)=O (stereo partly drawn) [Compound 33, (2,3,4,6-Tetra-O-acetyl-1-thio-β-D-glucopyranosato)-(triphenylphosphine) Gold(I)]	>311 µM	>3.87	>311 µM	5 µM	5	2	>311	>311	>311	–	–	1 µM and 2 µM	–	–	–
COc1ccc([P+]([Au-][S][C@@H]2OC(COC(C)=O)[C@@H](OC(C)=O)[C@H](OC(C)=O)C2OC(C)=O)(c2ccc(OC)cc2)c2ccc(OC)cc2)cc1 (stereo partly drawn) [Compound 34, (2,3,4,6-Tetra-O-acetyl-1-thio-β-D-glucopyranosato)(tris(4-methoxyphenyl)phosphine) Gold(I)]	>281 µM	>3.03	>281 µM	2 µM and 4 µM	4	2	>281	>281	>281	–	–	1 µM	–	–	–
CC(=O)OCC1O[C@@H]([S][Au-][P+](c2ccc(F)cc2)(c2ccc(F)cc2)c2ccc(F)cc2)C(OC(C)=O)[C@@H](OC(C)=O)[C@@H]1OC(C)=O (stereo partly drawn) [Compound 35, (2,3,4,6-Tetra-O-acety/-1-thio-β-D-glucopyranosato)(tris(4-fluorophenyl)phosphine) Gold(I)]	>292 µM	>3.04	>292 µM	–	5	2	>292	>292	>292	–	–	1 µM	–	–	–
CC(=O)OCC1O[C@@H]([S][Au-][P+](c2ccc(C(F)(F)F)cc2)(c2ccc(C(F)(F)F)cc2)c2ccc(C(F)(F)F)cc2)C(OC(C)=O)[C@@H](OC(C)=O)[C@@H]1OC(C)=O (stereo partly drawn) [Compound 36, (2,3,4,6-Tetra-O-acetyl-1-thio-β-D-glucopyranosato)(tris(4-(trifluoromethyl)phenylphosphine)) Gold(I)]	>249 µM	>3.55	>249 µM	31 µM	62	8	>249	>249	>249	–	–	4 µM	–	–	–
C[PH](C)(C)[Au][S]C1OC(CO)C(O)C(O)C1O [Compound 37, (1-Thio-β-D-glucopyranosato)(trimethylphosphine) Gold(I)]	–	−1.63	–	0.3 µM and 0.5 µM	0.5	1	>547	9	34	17	17 µM	0.3 µM and 0.5 µM	9	34	–
C[PH](C)(C)[Au][S]C1OC(CO)C(O)C(O)C1O [Compound 38, (1-Thioβ-D-galatopyranosato)(trimethylphosphine) Gold(I)]	17 µM and 9 µM	−1.88	4.5 µM and 4 µM	0.3 µM and 0.5 µM	0.5	0.3	>547	9	34	17	4.5 µM and 4 µM	0.3 µM	9	34	–
CC(=O)NC1C([S][Au][PH](C)(C)C)OC(CO)C(O)C1O [Compound 39, (2-Acetamido-2-deoxy-1-thio-β-D-glucopyranosato)-(trimethylphosphine) Gold(I)]	16 µM and 8 µM	−2.03	8 µM and 16 µM	–	0.5	0.5	>503	–	31	16	16 µM	0.5 µM	31	126	–
C[PH](C)(C)[Au][S]CCO [Compound 40, (2-Mercaptoethanolato)(trimethylphosphine) Gold(I)]	5.7 µM and 6 µM and 3 µM	−0.15	2.9 µM and 3 µM	0.3 µM	0.3	0.7	–	–	11	23	3 µM	0.3 µM	11	23	fold enhancement of activity over auranofin, E. cloacae (E. cloacae NCTC 13405): 65; IC50 (A549 cells): 35.1 ± 8.9 µM; MBC P. aeruginosa NCTC 13437 (P. aeruginosa NCTC 13437): 91 µM; MIC K. pneumoniae [1]: 11 μ/mL; fold enhancement of activity over auranofin, K. pneumoniae [1]: 34

— publication PMC7941214 (Journal of medicinal chemistry, 2019)
